Results from ChEMBL document CHEMBL1143180, “Imidazolyl benzimidazoles and imidazo[4,5-b]pyridines as potent p38alpha MAP kinase inhibitors with excellent in vivo antiinflammatory properties” (Bioorg Med Chem Lett, 2008).
pIC50: −log10 of the molar value.

Tests used:
[1] = molecular target: Mitogen-activated protein kinase 14 (Homo sapiens, UniProt Q16539); experiment: Inhibition of human recombinant p38alpha
[2] = test system: Macrophage; experiment: Inhibition of LPS-stimulated TNFalpha production in mouse peritoneal macrophages; format: functional, cell-based
Procedure, shortened: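 Murine peritoneal macrophages stimulated with LPS while exposed to test compound; TNFα release measured as functional read-out. Cell assay minimum significant ratio 2.8.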

[3] = molecular target: Mitogen-activated protein kinase 14 (Mus musculus, UniProt P47811); experiment: Inhibition of mouse p38alpha in anisomycin-stimulated RAW 264.7 cells by ELISA; format: cell-based
Mitogen-activated protein kinase 14 (Mus musculus, UniProt P47811), sequence (P47811 whole entry): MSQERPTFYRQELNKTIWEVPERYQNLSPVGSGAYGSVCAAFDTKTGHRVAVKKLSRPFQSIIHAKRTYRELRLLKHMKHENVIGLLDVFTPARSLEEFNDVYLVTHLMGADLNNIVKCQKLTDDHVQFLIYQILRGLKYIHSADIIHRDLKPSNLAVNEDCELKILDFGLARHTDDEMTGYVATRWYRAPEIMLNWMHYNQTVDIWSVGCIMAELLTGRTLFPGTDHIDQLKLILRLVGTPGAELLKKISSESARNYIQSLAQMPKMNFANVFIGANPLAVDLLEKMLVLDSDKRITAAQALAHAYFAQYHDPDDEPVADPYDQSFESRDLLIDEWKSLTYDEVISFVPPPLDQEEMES
Procedure, shortened: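 Cell-based ELISA: RAW 264.7 cells pretreated with compound, then stimulated with anisomycin; p38α activity detected by antibody to phospho-MAPKAPK-2 (Thr334), a residue phosphorylated specifically by p38α. Minimum significant ratio 2.8.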

[4] = test system: Mus musculus; experiment: Inhibition of LPS-stimulated TNFalpha production in po dosed BALB/c mouse; format: functional
[5] = test system: Rattus norvegicus; experiment: Antiinflammatory activity against collagen-induced arthritis rat model assessed as inhibition of paw swelling administered orally twice daily for 14 days; format: functional
Procedure, shortened: (§1)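 Rat collagen-induced arthritis, 14-day chronic model; activity scored by paw swelling and by histopathology (bone erosion, cartilage destruction); TMED50 derived from dose response.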

[6] = test system: Rattus norvegicus; experiment: Antiinflammatory activity against collagen-induced arthritis rat model assessed as effect on histopathology scores administered orally twice daily for 14 days; format: functional; procedure, shortened: as §1
[7] = AUC (0 to infinity) in rat at 10 mg/kg, po; format: ADME, organism-based; parameters: time infinity, dose 10 mg/kg, route oral; details: plasma
Procedure, shortened: (§2)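 Rats dosed orally at 10 mg/kg; plasma exposure reported as AUC0-inf and terminal half-life.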

[8] = Half life in rat at 10 mg/kg, po; format: ADME, organism-based; parameters: dose 10 mg/kg, route oral; details: in vivo; procedure, shortened: as §2

Mitogen-activated protein kinase 14 (Homo sapiens, UniProt Q16539), sequence (Q16539 whole entry): as the sequence (P47811 whole entry) above, with H48L, A263T counted along it

Row | Structure (SMILES) | pIC50 [1] | pIC50 [2] | pIC50 [3] | AUC(0-inf) [7] [µM·h] | half-life [8] [min] | TMED50 [4] [mg/kg] | TMED50 [5] [mg/kg] | TMED50 [6] [mg/kg]
1 | Cc1nc2ccc(-c3[nH]c(-c4c(F)cccc4F)nc3-c3ccccc3)cc2n1CC(C)C | 7.95 | 6.47 |  |  |  |  |  | 
2 | CCNc1nc2ccc(-c3[nH]c(-c4c(F)cccc4F)nc3-c3ccccc3)cc2[nH]1 | 7.25 | 6.31 |  |  |  |  |  | 
3 | Nc1nc2ccc(-c3[nH]c(-c4c(F)cccc4F)nc3-c3ccccc3)cc2n1-c1ccccc1 | 6.80 |  |  |  |  |  |  | 
4 | CC(C)S(=O)(=O)n1c(N)nc2ccc(-c3nc(-c4c(Cl)cccc4Cl)[nH]c3-c3ccc(F)cc3)cc21 | 8.17 | 8.28 | 7.56 |  |  |  |  | 
5 | CC(C)Cn1cnc2ccc(-c3[nH]c(-c4c(F)cccc4F)nc3-c3ccccc3)cc21 | 7.79 | 7.28 |  |  |  |  |  | 
6 | CC(C)S(=O)(=O)n1c(N)nc2ccc(-c3[nH]c(-c4c(Cl)cccc4C(F)(F)F)nc3-c3ccccc3)cc21 | 8.07 | 8.72 | 6.40 |  |  |  |  | 
7 | CC(C)S(=O)(=O)n1c(N)nc2ccc(-c3[nH]c(-c4c(F)cccc4F)nc3-c3ccccc3)nc21 | 8.46 | 8.43 | 6.53 |  |  |  |  | 
8 | CC(C)(C)Cn1c(N)nc2ccc(-c3[nH]c(-c4c(F)cccc4F)nc3-c3ccccc3)nc21 | 8.19 | > 8.05 |  |  |  |  |  | 
9 | Fc1cccc(F)c1-c1nc(-c2ccccc2)c(-c2ccc3nc[nH]c3c2)[nH]1 | 7.05 | 6.38 | 6.12 |  |  |  |  | 
10 | CC(C)Cn1cnc2ccc(-c3[nH]c(-c4c(F)cccc4F)nc3-c3ccccc3)nc21 | 8.35 | 7.57 | 7.16 |  |  |  |  | 
11 | CCNc1nc2ccc(-c3[nH]c(-c4c(F)cccc4F)nc3-c3ccccc3)cc2n1S(=O)(=O)C(C)C | 6.81 | 6.28 |  |  |  |  |  | 
12 | CC(C)S(=O)(=O)n1c(N)nc2ccc(-c3nc(-c4c(Cl)cccc4Cl)[nH]c3-c3ccccc3)cc21 |  | 8.59 | 7.41 |  |  |  |  | 
13 | CC(C)(C)Cn1c(N)nc2ccc(-c3[nH]c(-c4c(F)cccc4F)nc3-c3ccccc3)cc21 | 8.22 | 8.46 | 6.90 |  |  |  |  | 
14 | Cc1nc(-c2ccc(F)cc2)c(-c2ccc3nc(N)n(S(=O)(=O)C(C)C)c3c2)[nH]1 | 8.15 | 6.99 | 6.65 |  |  |  |  | 
15 | CC(C)S(=O)(=O)n1c(N)nc2ccc(-c3[nH]c(-c4ccc(Cl)cc4)nc3-c3ccccc3)cc21 | 7.46 | 7.15 | 6.42 |  |  |  |  | 
16 | Cc1nc(-c2ccc(F)cc2F)c(-c2ccc3nc(N)n(S(=O)(=O)C(C)C)c3c2)[nH]1 | 8.06 | 7.33 | 7.22 |  |  |  |  | 
17 | CC(C)Cn1cnc2ccc(-c3[nH]c(-c4c(Cl)cccc4Cl)nc3-c3ccccc3)nc21.CS(=O)(=O)O | 8.43 | 8.77 | 7.19 | 29.9 | 240 | <2.5 | 15 | >30

Now from value to compound, other results behind:

Row | pIC50 [1] | pIC50 [2] | pIC50 [3] | AUC(0-inf) [7] [µM·h] | half-life [8] [min] | Structure (SMILES) | TMED50 [4] [mg/kg] | TMED50 [5] [mg/kg] | TMED50 [6] [mg/kg]
18 | 5.60 | 6.63 |  |  |  | CC(C)S(=O)(=O)n1c(N(C)Cc2ccccc2)nc2ccc(-c3[nH]c(-c4c(F)cccc4F)nc3-c3ccccc3)cc21 |  |  | 
19 | 7.69 | 6.73 |  |  |  | Cc1nc(-c2ccccc2)c(-c2ccc3nc(N)n(S(=O)(=O)C(C)C)c3c2)[nH]1 |  |  | 
20 |  | 7.99 | 7.34 | 5.5 | 300 | CC(C)S(=O)(=O)n1c(N)nc2ccc(-c3[nH]c(-c4c(F)cccc4F)nc3-c3ccccc3)cc21 | 5.2 | >30 | >30
21 | 8.00 | 7.32 | 7.11 |  |  | CC(C)Cn1c(N)nc2ccc(-c3[nH]c(-c4c(F)cccc4F)nc3-c3ccccc3)cc21 |  |  | 
22 | 6.88 | 5.88 |  |  |  | Nc1nc2ccc(-c3[nH]c(-c4c(F)cccc4F)nc3-c3ccccc3)cc2[nH]1 |  |  | 
23 | 7.84 | 7.95 | 7.13 |  |  | CC(C)S(=O)(=O)n1c(N)nc2ccc(-c3[nH]c(-c4c(F)cccc4Cl)nc3-c3ccccc3)cc21 |  |  | 
24 | 8.60 | 8.89 | 7.46 |  |  | CC(C)Cn1c(N)nc2ccc(-c3[nH]c(-c4c(F)cccc4F)nc3-c3ccccc3)nc21 |  |  | 
25 |  | 7.50 | 6.71 |  |  | CC(C)S(=O)(=O)n1c(N)nc2ccc(-c3[nH]cnc3-c3ccccc3)cc21 |  |  | 
26 | 8.21 | 7.85 | 7.21 |  |  | CC(C)S(=O)(=O)n1c(N)nc2ccc(-c3[nH]c(-c4ccncc4)nc3-c3ccccc3)cc21 |  |  | 
27 |  | 8.21 | 7.58 | 14.6 | 480 | CC(C)S(=O)(=O)n1c(N)nc2ccc(-c3[nH]c(C(C)(C)C)nc3-c3ccc(F)cc3F)cc21 | 2.2 | 1.5 | 8.1
28 |  | 7.62 | 7.68 |  |  | CC(C)(C)Cn1cnc2ccc(-c3[nH]c(C(C)(C)C)nc3-c3ccc(F)cc3F)nc21 |  |  | 
29 | 7.58 | 7.48 | 6.55 |  |  | CC(C)S(=O)(=O)n1c(N)nc2ccc(-c3nc(-c4ccccc4C(F)(F)F)[nH]c3-c3ccccc3)cc21 |  |  | 
